pIC50: −log10 of the molar value. Activity calls are given as the source filed them. No cut-off for these calls is given here.

Data set [1] can be described thus: Cytotoxicity against RAOSMC after 3 days by cell counting analysis. Conditions: Rattus norvegicus, 72 h. In outline: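 Primary aortic SMCs from male Sprague–Dawley rats, passages 4–10, are seeded at 2 × 10⁵ per 35-mm dish in DMEM with 10% FCS. After 24 h they are arrested in 0.4% FCS for 72 h, then given 10% FCS plus compound (DMSO at most 1%) for 72 h at 37 °C. Cells are trypsinized and counted with a Coulter counter. IC50 is obtained by linear regression of log concentration versus logit.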

For data set [2], the system named is NCI-H460. Briefly: Cytotoxicity against human NCI-H460 cells after 3 days by cell counting analysis. It counts as functional, cell-based. Particulars: NCI-H460, 72 h. An outline of the steps: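 NCI-H460 cells in RPMI-1640 with 10% FCS are seeded at 8 × 10⁴ per 35-mm dish and exposed to compound (DMSO at most 1%) 24 h later. Cells are harvested after 72 h, trypsinized and counted with a Coulter counter. IC50 is derived by linear regression of log concentration versus logit.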

In data set [3] the test system is NCI-H460. Briefly: Cell cycle arrest in human NCI-H460 cells assessed as accumulation at G0/G1 phase at IC50 after 20 hrs using propidium Iodide staining by flow cytometry in presence of 10% fetal calf serum. It counts as functional. In outline: (§1)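 NCI-H460 cells are seeded at 2 × 10⁵ per 35-mm dish in RPMI with 10% FCS. After 24 h they are serum-starved in 0.4% FCS for 2 days, then restimulated with 10% FCS with or without compound at 37 °C. Cells are trypsinized, fixed in 62% ethanol and stained 30 min in the dark (5 µg/mL propidium iodide, RNase, 1% NP-40).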
On the technique in general: In flow cytometry, cells or beads pass a laser one at a time.

The subject of data set [4] is NCI-H460. Kind of data set: Cell cycle arrest in human NCI-H460 cells assessed as accumulation at S phase at IC50 after 20 hrs using propidium Iodide staining by flow cytometry in presence of 10% fetal calf serum. It counts as functional. In outline: as §1
The test system of data set [5] is NCI-H460. Briefly: Cell cycle arrest in human NCI-H460 cells assessed as accumulation at G2/M phase at IC50 after 20 hrs using propidium Iodide staining by flow cytometry in presence of 10% fetal calf serum. The data set is classed as functional. In outline: as §1
Data set [6] deals with NCI-H460. Briefly: Cell cycle arrest in human NCI-H460 cells assessed as accumulation at sub-G0/G1 phase at IC50 after 20 hrs using propidium Iodide staining by flow cytometry in presence of 10% fetal calf serum. It counts as functional, cell-based.
For data set [7], the target named is DNA topoisomerase 2-alpha (Homo sapiens) (UniProt P11388). Briefly: Inhibition of topoisomerase 2-mediated relaxation of supercoiled pRYG DNA at 0.1 uM after 10 mins using ethidium bromide staining by agarose gel electrophoresis.
Sequence of DNA topoisomerase 2-alpha (Homo sapiens) (P11388 whole entry): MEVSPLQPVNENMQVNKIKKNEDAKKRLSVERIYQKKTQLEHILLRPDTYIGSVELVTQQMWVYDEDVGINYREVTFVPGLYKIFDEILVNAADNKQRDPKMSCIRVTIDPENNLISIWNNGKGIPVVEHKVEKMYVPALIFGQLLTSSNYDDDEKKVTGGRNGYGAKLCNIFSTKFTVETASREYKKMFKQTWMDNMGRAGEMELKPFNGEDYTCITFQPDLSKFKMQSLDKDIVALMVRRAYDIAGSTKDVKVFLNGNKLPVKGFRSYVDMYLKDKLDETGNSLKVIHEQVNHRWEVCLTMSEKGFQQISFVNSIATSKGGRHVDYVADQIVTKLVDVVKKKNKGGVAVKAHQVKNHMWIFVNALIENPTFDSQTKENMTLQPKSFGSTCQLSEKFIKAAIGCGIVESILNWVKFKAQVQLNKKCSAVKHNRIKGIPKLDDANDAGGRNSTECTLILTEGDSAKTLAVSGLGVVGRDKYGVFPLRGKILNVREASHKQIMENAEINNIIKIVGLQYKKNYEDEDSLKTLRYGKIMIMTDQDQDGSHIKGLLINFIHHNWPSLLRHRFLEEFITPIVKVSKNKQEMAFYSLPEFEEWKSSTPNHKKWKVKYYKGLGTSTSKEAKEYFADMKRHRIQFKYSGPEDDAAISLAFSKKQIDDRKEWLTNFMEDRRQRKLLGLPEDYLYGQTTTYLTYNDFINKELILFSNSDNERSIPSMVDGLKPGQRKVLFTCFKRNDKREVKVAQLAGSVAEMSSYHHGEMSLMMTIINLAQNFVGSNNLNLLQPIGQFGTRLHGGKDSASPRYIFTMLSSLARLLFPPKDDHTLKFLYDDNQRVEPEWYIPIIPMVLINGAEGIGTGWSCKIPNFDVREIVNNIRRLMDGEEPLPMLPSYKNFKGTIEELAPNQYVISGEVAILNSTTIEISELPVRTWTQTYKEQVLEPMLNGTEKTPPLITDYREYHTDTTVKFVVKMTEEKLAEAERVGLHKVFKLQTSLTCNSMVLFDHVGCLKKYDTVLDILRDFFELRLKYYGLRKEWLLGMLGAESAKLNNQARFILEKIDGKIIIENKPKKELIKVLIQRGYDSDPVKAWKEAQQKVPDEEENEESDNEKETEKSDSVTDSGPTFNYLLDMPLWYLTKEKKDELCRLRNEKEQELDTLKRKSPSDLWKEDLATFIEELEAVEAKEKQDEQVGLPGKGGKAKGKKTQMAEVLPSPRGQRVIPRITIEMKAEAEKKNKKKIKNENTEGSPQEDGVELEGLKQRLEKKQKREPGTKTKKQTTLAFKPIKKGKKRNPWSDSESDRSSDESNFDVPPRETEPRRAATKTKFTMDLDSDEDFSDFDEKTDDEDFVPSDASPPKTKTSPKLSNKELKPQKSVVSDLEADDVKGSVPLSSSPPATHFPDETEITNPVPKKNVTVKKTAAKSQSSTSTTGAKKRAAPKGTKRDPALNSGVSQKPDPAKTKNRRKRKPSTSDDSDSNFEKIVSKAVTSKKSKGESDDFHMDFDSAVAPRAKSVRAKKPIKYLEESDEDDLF
The subject of data set [8] is Nucleic Acid. Kind of data set: Binding affinity to supercoiled pRYG DNA at 0.1 uM after 10 mins by agarose gel electrophoresis. It counts as nucleic-acid assay.
For data set [9], the system named is NCI-H460. Kind of data set: Antitumor activity against human NCI-H460 cells xenografted in athymic Swiss nude mouse assessed as tumor growth inhibition at 16.9 mg/kg, iv administered 2 days after tumor implantation for every 4th day for four times. It counts as functional, organism-based. On the set-up: dose 16.9 mg/kg. An outline of the steps: (§2)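 NCI-H460 tumor fragments are implanted s.c. in both flanks of athymic nude mice on day 0. Dosing is i.v. on days 2, 6, 10 and 14 (q4dx4) in 10% DMSO in water, with vehicle-only controls. Tumor diameters are measured twice weekly by caliper. Tumor weight in treated mice is compared with controls by unpaired two-tailed Student's t-test.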
(In general: Xenograft models place foreign cells or tissue in a host animal.)

The subject of data set [10] is Mus musculus. Briefly: Toxicity in human […] cells xenografted in athymic Swiss nude mouse at 16.9 mg/kg, iv administered 2 days after tumor implantation for every 4th day for four times. The data set is classed as organism-based. On the set-up: dose 16.9 mg/kg, route intravenous. Conditions: in vivo, 48 h.
The subject of data set [11] is NCI-H460. Kind of data set: Antitumor activity against human NCI-H460 cells xenografted in athymic Swiss nude mouse assessed as tumor growth inhibition at 10 mg/kg, iv administered 2 days after tumor implantation for every 4th day for four times. It counts as functional, organism-based. Also on record: dose 10 mg/kg. An outline of the steps: as §2
Data set [12] concerns NCI-H460. Kind of data set: Selectivity ratio of IC50 for rat SMC to IC50 for human NCI-H460 cells.

In the case of `O=C1C(c2ccccc2)=C(c2c[nH]c3ccccc23)C(=O)N1CCNCCCNCCN1C(=O)C(c2ccccc2)=C(c2c[nH]c3ccccc23)C1=O`, the pIC50 (commonly the IC50 on a negative log10 scale, so that one unit is a factor of ten) in data set [1] is 6.00; in [2] it was 5.41.
Consider `Cn1ccc2c3ccoc3c3c(c21)C(=O)N(CCNCCCNCCN1C(=O)c2c(c4c(ccn4C)c4ccoc24)C1=O)C3=O`, for which the negative logarithm of the IC50 (pIC50) in [1] was 7.05; in [2], 8.52. Further, the Activity in [3] was 76.63%; in data set [4], 10.56%; in [5] it was 12.81%; in data set [10], “Non-toxic”. The outcome in data set [6] was inactive. In data set [7], the inhibition entry was “Active”. The outcome in [8] was Active. The TGI result in [9] is “Active”. In data set [11], the TGI entry is “inactive”.
Consider `O=C1C(c2cccs2)=C(c2cccs2)C(=O)N1CCNCCCNCCN1C(=O)C(c2cccs2)=C(c2cccs2)C1=O`, for which the pIC50 was 5.89 in data set [1] and 5.37 in [2].
Turning to `O=C1c2cccc3cccc(c23)C(=O)N1CCNCCCNCCN1C(=O)c2cccc3cccc(c23)C1=O` [ELINAFIDE], the values for the negative logarithm of the IC50 (pIC50) in [1] and in data set [2] were 7.92 and 8.10, respectively. Besides, the “Ratio IC50” value in data set [12] is 1.5. In addition, the Activity in [3] was 68.4%; in [4] it was 13.44%; in data set [5], 18.15%. The outcome in data set [6] was inactive. The inhibition result in data set [7] was “Active”. Besides, the result in [8] was Active.
As for `O=C1C(c2cccs2)=C(c2cccs2)C(=O)N1CCCN1CCN(CCCN2C(=O)C(c3cccs3)=C(c3cccs3)C2=O)CC1`, the pIC50 in [1] and in data set [2] was below 4.52 each time.
Turning to `O=C1c2c(c3sccc3c3ccoc23)C(=O)N1CCNCCCNCCN1C(=O)c2c(c3sccc3c3ccoc23)C1=O`, the pIC50 is below 4.52 in data set [1] and 7.15 in data set [2]. In [12], the “Ratio IC50” value is given as 500.
With `O=C1C(c2ccco2)=C(c2cccs2)C(=O)N1CCNCCCNCCN1C(=O)C(c2ccco2)=C(c2cccs2)C1=O`, the results for the pIC50 in data set [1] and in [2] were 5.46 and 6.30, respectively.
On to `O=C1c2c(c3ccccc3c3ccccc23)C(=O)N1CCNCCCNCCN1C(=O)c2c(c3ccccc3c3ccccc23)C1=O`, for which the pIC50 is 6.64 in data set [1] and 6.40 in data set [2].
Regarding `O=C1C(c2cccs2)=C(c2c[nH]c3ccccc23)C(=O)N1CCNCCCNCCN1C(=O)C(c2cccs2)=C(c2c[nH]c3ccccc23)C1=O`, the values for the pIC50 in data set [1] and in [2] were 5.33 and 5.38, respectively.
As to `Cn1cccc1C1=C(c2ccco2)C(=O)N(CCNCCCNCCN2C(=O)C(c3ccco3)=C(c3cccn3C)C2=O)C1=O`, the pIC50 was 6.14 in data set [1] and 6.19 in data set [2].
Take `Cn1cccc1C1=C(c2cccs2)C(=O)N(CCNCCCNCCN2C(=O)C(c3cccs3)=C(c3cccn3C)C2=O)C1=O`: the pIC50 in [1] is 5.74; in [2], 5.47.
In the same order, the values of `O=C1C(c2ccccc2)=C(c2ccccc2)C(=O)N1CCNCCCNCCN1C(=O)C(c2ccccc2)=C(c2ccccc2)C1=O` are 6.21 and 5.92.
For `Cn1cccc1C1=C(c2c[nH]c3ccccc23)C(=O)N(CCNCCCNCCN2C(=O)C(c3c[nH]c4ccccc34)=C(c3cccn3C)C2=O)C1=O`, in that order: 4.78 and 5.41.

(Values after ChEMBL document CHEMBL1817653, “Synthesis, structural, and biological evaluation of bis-heteroarylmaleimides and bis-heterofused imides” (Bioorg Med Chem, 2011).)
